Source: PubChem BioAssay (Broad Institute)
The sample as a whole holds a higher share of hits than the screen did.
A1 apoptosis 2: compounds inhibiting A1, read as caspase activation; MEF A1-2A-BIM cells, caspase-Glo luminescence, 3 h; percent of clofoctol response, DMSO zero; caspase activation, % (concentration not given with the values); 24,000 tested, under 10 active; in the data active = caspase activation above about 5.9%
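Material: A1-2A-BIM-expressing MEF cells. Buffer or medium: RPMI-1640 plus 10% FBS. Incubation: cells settled overnight, compound exposure 3 h at 37 °C, 5% CO2. Signal: Caspase-Glo 3/7 luminescence, 1 h at room temperature.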
T cruzi HTS: intracellular Trypanosoma cruzi inhibition; intracellular Trypanosoma cruzi in host cells, plate reader; activity score (inhibition), % at 5.01 µM; hit rate 4.9% among 22,000; AID 651903; in the data active = activity score above about 55%;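 note: parasites and compound incubated about four days before reading; 0% = median of neutral control wells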
INS-1E rescue: INS-1E beta cell protection from cytokine death. INS-1E cytokine-induced death, ATP luminescence, 48 h; normalised: neutral wells 0, positive control 100. protection from cytokine-induced ATP loss, % at 10 µM. hit rate 0.1% among 20,000. AID 488910;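 active = mean replicate protection from cytokine-induced ATP loss at least 50% and at least 75% of replicates each reaching 50%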
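Material: INS-1E rat cells; Quantity: 8000 cells/well; Buffer or medium: phenol-red-free RPMI with 5% fetal bovine serum; Probe or stimulus: cytokine cocktail of IFN-γ, TNF-α and IL-1β; Compound dosing: single test concentration per compound, delivered by pin transfer; Incubation: 48 h co-treatment, 10 min post-lysis read; Signal: CellTiter-Glo luminescence.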
The depositor's hits bear a star; . = no result shown.

SMILES | A1 apoptosis 2 | T cruzi HTS | INS-1E rescue
C[C@H]1CN([C@@H](C)CO)C(=O)c2cccc(NC(=O)c3nc4ccccc4s3)c2O[C@H]1CN(C)Cc1ccc(C(F)(F)F)cc1 | 1 | 49 | -48
C[C@@H]1CN([C@H](C)CO)C(=O)Cc2cc(NS(=O)(=O)c3ccc(Cl)cc3)ccc2O[C@H]1CN(C)Cc1ccc(C(=O)Nc2ccccc2N)cc1 | . | 69* | 5
C[C@@H]1CN([C@H](C)CO)C(=O)c2cccc(NC(=O)Nc3ccccc3)c2O[C@@H]1CN(C)Cc1ccc(C(=O)Nc2ccccc2N)cc1 | 1 | 70* | 17
COc1ccc(NC(=O)N(C)C[C@H]2OCCCC[C@H](C)Oc3ccc(NC(=O)Nc4ccc5c(c4)OCO5)cc3C(=O)N([C@@H](C)CO)C[C@H]2C)cc1 | 0 | . | .
Cc1noc(C)c1S(=O)(=O)Nc1ccc2c(c1)C(=O)N([C@@H](C)CO)C[C@H](C)[C@@H](CN(C)S(=O)(=O)c1ccc(F)cc1)O2 | -1 | -9 | 3
C[C@H]1CN([C@@H](C)CO)C(=O)c2cc(NC(=O)Nc3ccc4c(c3)OCO4)ccc2O[C@H]1CN(C)Cc1ccc2c(c1)OCO2 | 2 | 15 | -3
C[C@H](CO)N1C[C@H](C)[C@H](CN(C)C(=O)Nc2cccc3ccccc23)Oc2ccc(NC(=O)C3CC3)cc2CC1=O | 1 | -4 | 2
C[C@H](CO)N1C[C@H](C)[C@H](CN(C)Cc2ccccc2)Oc2ccc(NC(=O)Nc3ccccc3)cc2CC1=O | 2 | -7 | 3
C[C@H](CO)N1C[C@H](C)[C@H](CN(C)Cc2ccc(-c3ccccc3)cc2)Oc2ccc(NC(=O)Nc3ccc(C(F)(F)F)cc3)cc2C1=O | 0 | 41 | .
Cc1ccc(S(=O)(=O)N[C@@H](Cc2ccccc2)C(=O)NCCN=[N+]=[N-])cc1 | 1 | . | .
O=C(C1=C[C@@H](c2ccc3c(c2)Cc2ccccc2-3)C[C@@H](OCc2ccc(CO)cc2)O1)N1CCCCC1 | -2 | . | .
Cc1noc(C)c1NC(=O)Nc1ccc2c(c1)C(=O)N([C@@H](C)CO)C[C@@H](C)[C@H](CN(C)C(=O)CCCN(C)C)OCCCC[C@H](C)O2 | -1 | . | .
C[C@@H]1CN([C@@H](C)CO)C(=O)c2cc(NS(=O)(=O)c3ccc(Cl)cc3)ccc2O[C@H]1CN(C)Cc1ccc(Cl)c(Cl)c1 | 1 | 58* | -8
O=C(CCCCCC(=O)Nc1ccccc1O)N/N=C/c1ccccc1O | 0 | . | .
C[C@@H]1CCCCO[C@H](CN(C)Cc2ccc(C(F)(F)F)cc2)[C@@H](C)CN([C@H](C)CO)C(=O)c2cc(NS(=O)(=O)c3ccc(Cl)cc3)ccc2O1 | 2 | 69* | -31
O=C(OC[C@@H]1[C@H]2c3ccccc3OC1(CO)N=C1SCCCN12)c1ccccc1 | 0 | . | .
C[C@H]1CN([C@@H](C)CO)C(=O)c2cc(NC(=O)Nc3ccccc3)ccc2O[C@H]1CN(C)Cc1ccc(C(=O)Nc2ccccc2N)cc1 | . | 54 | -7
CC(C)NC(=O)Nc1ccc2c(c1)C(=O)N([C@H](C)CO)C[C@H](C)[C@@H](CN(C)C(=O)C1CCCCC1)OCCCC[C@@H](C)O2 | . | -9 | 8
C[C@H]1CN([C@@H](C)CO)C(=O)c2cccc(NC(=O)c3ccncc3)c2O[C@@H]1CN(C)Cc1ccc(C(F)(F)F)cc1 | 0 | 78* | 17
C[C@@H]1CN([C@@H](C)CO)C(=O)c2cccc(NC(=O)c3nc4ccccc4s3)c2O[C@@H]1CN(C)C(=O)Nc1ccc(F)cc1 | . | 7 | -4
Cc1noc(C)c1S(=O)(=O)Nc1ccc2c(c1)CC(=O)N([C@H](C)CO)C[C@@H](C)[C@@H](CN(C)Cc1ccc(Oc3ccccc3)cc1)O2 | 0 | 67* | 13
C[C@H]1CN([C@@H](C)CO)C(=O)Cc2cc(NC(=O)NC3CCCCC3)ccc2O[C@@H]1CN(C)Cc1ccc(C(=O)Nc2ccccc2N)cc1 | -1 | . | .
C[C@@H]1CCCCO[C@H](CN(C)C(=O)Nc2ccc(C(F)(F)F)cc2)[C@@H](C)CN([C@H](C)CO)C(=O)c2cc(NC(=O)CCC(F)(F)F)ccc2O1 | 1 | 66* | -12
C[C@@H]1CN([C@@H](C)CO)C(=O)c2cccc(NC(=O)c3ccncc3)c2O[C@H]1CN(C)CC1CCCCC1 | . | 76* | -7
C[C@H](CO)N1C[C@H](C)[C@@H](CN(C)Cc2ccc(-c3ccccc3)cc2)Oc2ccc(NC(=O)Nc3ccc(C(F)(F)F)cc3)cc2CC1=O | 0 | . | .
SMILES | A1 apoptosis 2 | T cruzi HTS | INS-1E rescue
C[C@H]1CN([C@@H](C)CO)C(=O)Cc2cc(NC(=O)Nc3ccc(F)cc3)ccc2O[C@H]1CN(C)Cc1ccc(C(F)(F)F)cc1 | . | 46 | -52
C[C@@H]1CN([C@H](C)CO)C(=O)Cc2cc(NS(=O)(=O)c3ccc(F)cc3)ccc2O[C@@H]1CN(C)Cc1ccccc1 | 0 | 62* | -6
COc1ccc(S(=O)(=O)Nc2ccc3c(c2)CC(=O)N([C@H](C)CO)C[C@H](C)[C@H](CN(C)CC2CCCCC2)O3)cc1 | . | -4 | -25
CCCN(C)C[C@@H]1OCCCC[C@H](C)Oc2ccc(NC(=O)Nc3cccc4ccccc34)cc2C(=O)N([C@H](C)CO)C[C@@H]1C | 0 | . | .
C[C@H]1CN([C@@H](C)CO)C(=O)c2cc(NS(=O)(=O)c3ccc(F)cc3)ccc2O[C@@H]1CN(C)Cc1ccc(Oc2ccccc2)cc1 | . | 69* | -16
C[C@@H]1CN([C@@H](C)CO)C(=O)c2cccc(NC(=O)c3ccncc3)c2O[C@H]1CN(C)Cc1ccccc1 | . | 79* | 8
Cc1ccc(S(=O)(=O)Nc2ccc3c(c2)C(=O)N([C@H](C)CO)C[C@H](C)[C@H](CN(C)C(=O)NC2CCCCC2)OCCCC[C@@H](C)O3)cc1 | -1 | 9 | -6
C[C@H](CO)N1C[C@H](C)[C@@H](CN(C)Cc2ccc(C(F)(F)F)cc2)Oc2ccc(NS(=O)(=O)c3ccc(Cl)cc3)cc2C1=O | . | 71* | -8
C[C@H]1CN([C@@H](C)CO)C(=O)c2cccc(NC(=O)Nc3cccc4ccccc34)c2O[C@H]1CN(C)Cc1ccc2c(c1)OCO2 | -1 | 65* | -16
C[C@@H]1CN([C@H](C)CO)C(=O)Cc2cc(NC(=O)C3CC3)ccc2O[C@H]1CN(C)Cc1ccc(C(=O)Nc2ccccc2N)cc1 | . | 19 | -2
C[C@@H]1CCCCO[C@@H](CN(C)C)[C@H](C)CN([C@H](C)CO)C(=O)c2cc(NC(=O)C3CCCCC3)ccc2O1 | 0 | . | .
COc1cc(Br)cc(/C=N/NC(=O)c2ccccc2O)c1O | -13 | 79* | -125
COc1cccc(S(=O)(=O)N(C)C[C@@H]2Oc3ncc(-c4ccccc4)cc3C(=O)N([C@H](C)CO)C[C@@H]2C)c1 | . | 31 | 0
C[C@H](CO)N1C[C@H](C)[C@H](CN(C)S(=O)(=O)c2ccccc2)Oc2ncc(C#Cc3cccc(F)c3)cc2C1=O | 0 | 47 | .
